How the values were obtained:
[1] = target: 5-hydroxytryptamine receptor 4 (Homo sapiens, UniProt Q13639); assay: Displacement of [3H]-GR113808 from human 5-HT4 receptor expressed in African green monkey COS7 cell membranes after 30 mins by liquid scintillation counting analysis; design: species or system COS-7
Method in brief: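 Membranes from Cos-7 cells expressing human 5-HT4: cells washed in PBS, pelleted, then resuspended in ice-cold 50 mM HEPES pH 7.4 and spun at 40,000 g for 30 min at 4 °C. Nonspecific binding was set with 10 μM 5-HT. IC50 came from linear regression of the displacement curve.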

[2] = tested on: Rattus norvegicus; assay: Induction of gastric emptying rate in Sprague-Dawley rat at 5 mg/kg, iv administered prior to feeding measured after 30 mins; assay type: functional, Stomach
[3] = target: 5-hydroxytryptamine receptor 4 (Rattus norvegicus, UniProt Q62758); assay: Agonist activity at 5-HT4 receptor in rat esophageal thoracic muscularis mucosae assessed as carbachol-induced contraction
5-hydroxytryptamine receptor 4 (Rattus norvegicus, UniProt Q62758), sequence (Q62758 whole entry): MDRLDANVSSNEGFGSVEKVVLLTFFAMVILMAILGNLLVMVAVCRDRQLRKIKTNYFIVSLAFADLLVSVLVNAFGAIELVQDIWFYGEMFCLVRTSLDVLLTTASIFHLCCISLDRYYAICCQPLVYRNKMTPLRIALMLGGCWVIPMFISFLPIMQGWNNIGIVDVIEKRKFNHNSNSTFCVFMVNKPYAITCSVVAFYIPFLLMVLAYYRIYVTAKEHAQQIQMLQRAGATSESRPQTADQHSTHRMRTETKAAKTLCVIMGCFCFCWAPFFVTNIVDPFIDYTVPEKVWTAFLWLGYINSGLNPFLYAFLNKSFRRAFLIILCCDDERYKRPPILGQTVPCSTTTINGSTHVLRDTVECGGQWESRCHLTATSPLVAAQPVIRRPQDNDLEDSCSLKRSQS
Method in brief: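 The distal 1.2 cm of rat esophagus was equilibrated 60 min in Krebs–Henseleit, washed every 15 min, with isometric force recording. Tissue was precontracted with 3 μM carbachol, then given a cumulative relaxation curve to 5-HT. After a wash and 60 min recovery it was recontracted and a test-compound curve run. Potency is relative to 5-HT in the same preparation.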

[4] = Solubility of the compound in distilled water; assay type: physicochemical
[5] = target: Voltage-gated inwardly rectifying potassium channel KCNH2 (Homo sapiens, UniProt Q12809); assay: Inhibition of human ERG channel by fluorescence polarization assay
Voltage-gated inwardly rectifying potassium channel KCNH2, sequence (Q12809 whole entry): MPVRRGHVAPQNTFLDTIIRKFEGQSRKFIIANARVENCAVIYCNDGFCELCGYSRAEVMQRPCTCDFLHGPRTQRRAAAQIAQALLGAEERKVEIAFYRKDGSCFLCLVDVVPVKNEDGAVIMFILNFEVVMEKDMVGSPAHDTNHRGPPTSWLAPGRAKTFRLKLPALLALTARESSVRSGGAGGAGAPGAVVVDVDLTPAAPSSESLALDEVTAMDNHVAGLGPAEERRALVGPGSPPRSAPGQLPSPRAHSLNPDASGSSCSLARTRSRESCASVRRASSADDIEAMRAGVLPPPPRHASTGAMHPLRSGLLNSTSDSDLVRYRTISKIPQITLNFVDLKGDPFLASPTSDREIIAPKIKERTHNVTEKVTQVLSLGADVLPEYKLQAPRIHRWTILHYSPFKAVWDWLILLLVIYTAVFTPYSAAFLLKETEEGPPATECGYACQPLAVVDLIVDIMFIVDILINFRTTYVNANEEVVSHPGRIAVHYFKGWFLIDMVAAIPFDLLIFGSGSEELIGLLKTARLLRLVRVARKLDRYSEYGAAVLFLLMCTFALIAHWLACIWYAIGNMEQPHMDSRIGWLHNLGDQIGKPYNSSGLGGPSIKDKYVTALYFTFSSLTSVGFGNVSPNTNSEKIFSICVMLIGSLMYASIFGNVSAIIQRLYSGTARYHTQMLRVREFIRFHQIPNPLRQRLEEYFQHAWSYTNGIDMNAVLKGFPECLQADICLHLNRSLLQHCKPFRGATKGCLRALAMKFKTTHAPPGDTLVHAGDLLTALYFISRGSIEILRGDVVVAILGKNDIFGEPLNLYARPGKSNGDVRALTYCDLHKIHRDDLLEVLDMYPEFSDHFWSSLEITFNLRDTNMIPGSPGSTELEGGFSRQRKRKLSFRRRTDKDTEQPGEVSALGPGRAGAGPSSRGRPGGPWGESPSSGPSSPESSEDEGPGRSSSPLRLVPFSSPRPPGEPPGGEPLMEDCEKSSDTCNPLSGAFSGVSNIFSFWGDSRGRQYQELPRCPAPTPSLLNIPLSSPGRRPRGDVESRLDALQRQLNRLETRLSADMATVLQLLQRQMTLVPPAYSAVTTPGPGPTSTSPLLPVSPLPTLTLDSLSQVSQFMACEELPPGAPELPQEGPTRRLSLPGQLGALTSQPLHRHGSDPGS

[6] = Cmax in rat at 5 mg/kg, po; assay type: ADME, organism-based; design: dose 5 mg/kg, route oral; details: in vivo
[7] = Tmax in rat at 5 mg/kg, po; assay type: ADME, organism-based; details: in vivo
[8] = tested on: Rattus norvegicus; assay: Induction of gastric emptying rate in Sprague-Dawley rat at 0.5 mg/kg, po administered prior to feeding measured after 30 mins; assay type: functional, Stomach
Method in brief: (§1)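 Male Sprague-Dawley rats (220–250 g) were fasted 18 h with free water. A 2 mL semisolid meal was gavaged 50 min after drug, and rats were killed 30 min later. Stomach plus contents were weighed. Gastric emptying (%) = [1 − test stomach weight/0-time control stomach weight] × 100.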

[9] = tested on: Rattus norvegicus; assay: Induction of gastric emptying rate in Sprague-Dawley rat at 0.1 mg/kg, po administered prior to feeding measured after 30 mins; assay type: functional, Stomach; method in brief: as §1
[10] = Half life in rat at 5 mg/kg, po; assay type: ADME, organism-based; details: in vivo
[11] = tested on: Rattus norvegicus; assay: Induction of gastric emptying rate in Sprague-Dawley rat at 5 mg/kg, iv administered prior to feeding along with cisplatin injection measured after 40 mins; assay type: functional, Stomach
Method in brief: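 Male Sprague-Dawley rats (220–250 g) were fasted 18 h with water available. A 2 mL semisolid meal was given 30 min after drug, together with cisplatin 5 mg/kg i.v. Gastric emptying was determined 40 min later from stomach weights versus 0-time controls: [1 − test/control] × 100.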

[12] = tested on: Rattus norvegicus; assay: AUCinfinity in rat at 5 mg/kg, po; assay type: ADME, organism-based; design: dose 5 mg/kg, time infinity, route oral; details: in vivo

5-hydroxytryptamine receptor 4 (Homo sapiens, UniProt Q13639), sequence (Q13639 whole entry): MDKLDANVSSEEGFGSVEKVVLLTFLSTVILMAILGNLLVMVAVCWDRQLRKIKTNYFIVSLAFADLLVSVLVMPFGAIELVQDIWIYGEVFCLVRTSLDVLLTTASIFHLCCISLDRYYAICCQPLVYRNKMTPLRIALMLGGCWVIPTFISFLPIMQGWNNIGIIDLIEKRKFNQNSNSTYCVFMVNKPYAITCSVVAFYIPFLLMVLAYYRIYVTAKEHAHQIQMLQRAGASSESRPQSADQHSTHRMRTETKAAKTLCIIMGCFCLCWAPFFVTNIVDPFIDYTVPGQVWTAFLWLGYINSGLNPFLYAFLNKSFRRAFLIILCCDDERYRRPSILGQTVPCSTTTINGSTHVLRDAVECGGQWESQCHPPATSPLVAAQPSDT

SMILES | IC50 [1] | Activity [2] | further results
COc1cc(N)c(Cl)cc1C(=O)N[C@H]1CCN(CCC(=O)N2CCOCC2)C[C@H]1OC (relative stereo) | 954 nM |  | 
COc1cc(N)c(Cl)cc1C(=O)N[C@H]1CCN(CC2CCN(C(=O)C(C)C)CC2)C[C@H]1OC | > 10000 nM | 56.5% | 
CCCC(=O)N1CCC(CN2CC[C@H](NC(=O)c3cc(Cl)c(N)cc3OC)[C@H](OC)C2)CC1 (relative stereo) | 178 nM | 48.6% | 
COc1cc(N)c(Cl)cc1C(=O)N[C@H]1CCN(CCCn2cccc2)C[C@H]1OC (relative stereo) | 648 nM |  | EC50 [3]: 676 nM
CCC(=O)N1CCC(CCN2CC[C@H](NC(=O)c3cc(Cl)c(N)cc3OC)[C@H](OC)C2)CC1 (relative stereo) | 805 nM |  | 
COc1cc(N)c(Cl)cc1C(=O)N[C@H]1CCN(CC2CCN(C(=O)C(C)C)CC2)C[C@H]1OC.O=C(O)CC(O)(CC(=O)O)C(=O)O |  |  | solubility [4]: > 30 mg/mL
COc1cc(N)c(Cl)cc1C(=O)N[C@H]1CCN(CC2CCN(C(=O)C(C)C)CC2)C[C@H]1OC.O=C(O)/C=C\C(=O)O |  |  | solubility [4]: > 10 mg/mL
COc1cc(N)c(Cl)cc1C(=O)N[C@H]1CCN(CCCn2ncnn2)C[C@H]1OC | 1120 nM |  | IC50 [5]: > 10000 nM
CCC(=S)N1CCC(CN2CC[C@H](NC(=O)c3cc(Cl)c(N)cc3OC)[C@H](OC)C2)CC1 (relative stereo) | 593 nM | 61% | 
COc1cc(N)c(Cl)cc1C(=O)N[C@H]1CCN(CC2CCN(C(=O)C(C)C)CC2)C[C@H]1OC (racemic) | 134 nM | 59.1% | Cmax [6]: 572 ng/mL; Tmax [7]: 15 min; Activity [8]: 46.9%; Activity [9]: 46.2%; EC50 [3]: 45.7 nM; half-life [10]: 58.8 min; Activity [11]: 58.6%; AUC [12]: 483 ng·h/mL
COc1cc(N)c(Cl)cc1C(=O)N[C@H]1CCN(CC2CCN(C(=S)C(C)C)CC2)C[C@H]1OC (relative stereo) | 155 nM | 67.3% | 
CCOC(=O)N1CCC(CN2CC[C@H](NC(=O)c3cc(Cl)c(N)cc3OC)[C@H](OC)C2)CC1 | 377 nM | 55.9% | 
CCC(=O)N1CCCC(CN2CC[C@H](NC(=O)c3cc(Cl)c(N)cc3OC)[C@H](OC)C2)C1 (relative stereo) | 493 nM |  | EC50 [3]: 1550 nM
COc1cc(N)c(Cl)cc1C(=O)N[C@H]1CCN(CCn2cccc2)C[C@H]1OC (relative stereo) | 5760 nM |  | 
COc1cc(N)c(Cl)cc1C(=O)N[C@H]1CCN(CC2CCN(C(C)=O)CC2)C[C@H]1OC (relative stereo) | 592 nM | 39.5% | 
COc1cc(N)c(Cl)cc1C(=O)N[C@@H]1CCN(CC2CCN(C(=O)C(C)C)CC2)C[C@@H]1OC | 68 nM | 61.7% | 
COc1cc(N)c(Cl)cc1C(=O)N[C@H]1CCN(CCC(=O)N2CCC(Cc3ccccc3)CC2)C[C@H]1OC (relative stereo) | 66 nM |  | EC50 [3]: 6030 nM
